Assay results from ChEMBL document CHEMBL1138871, “Synthesis and HIV-integrase strand transfer inhibition activity of 7-hydroxy[1,3]thiazolo[5,4-b]pyridin-5(4H)-ones” (Bioorg Med Chem Lett, 2006).

Test: Inhibition of recombinant HIV integrase strand transfer activity
Parameters: species or system Human immunodeficiency virus
Method in brief: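 Recombinant integrase (2 µM) prebound to biotinylated donor DNA (0.66 µM) on streptavidin SPA beads, 5 min 37 °C in 25 mM MOPS pH 7.2, 23 mM NaCl, 10 mM MgCl₂, 10 mM DTT, 10% DMSO. Beads washed and resuspended to 570 nM integrase. Compound (6.7% DMSO final) preincubated 60 min 37 °C. Then [³H] target DNA at 7 nM final added, run 25–45 min 37 °C, EDTA-quenched, read by SPA. Means ± SE.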

SMILES	IC50 [µM]
Cn1c(=O)c(C(=O)NCc2ccc(Cl)cc2)c(O)c2ncsc21	2.1
CS(=O)(=O)c1cccc(-n2c(=O)c(C(=O)NCc3ccc(F)cc3)c(O)c3ncsc32)c1	0.93
Cn1c(=O)c(C(=O)NCc2ccc(F)cc2)c(O)c2nc(Cc3ccc(F)cc3)sc21	151
COC(=O)c1c(O)c2ncsc2[nH]c1=O	> 500
O=C(NCc1ccc(F)cc1)c1c(O)c2ncsc2n(-c2cccc(C(F)(F)F)c2)c1=O	7
Cn1c(=O)c(C(=O)NCc2ccc(F)cc2)c(O)c2ncsc21	0.7
C[S+]([O-])c1cccc(-n2c(=O)c(C(=O)NCc3ccc(F)cc3)c(O)c3ncsc32)c1 (stereo not drawn)	2
COc1ccc(Cn2c(=O)c(C(=O)NCc3ccc(F)cc3)c(O)c3ncsc32)cc1	4
COC(=O)c1c(O)c2ncsc2n(-c2cccc([N+](=O)[O-])c2)c1=O	> 500
COC(=O)c1c(O)c2ncsc2n(-c2ccc(OC)cc2)c1=O	> 500
O=C(NCc1ccc(F)cc1)c1c(O)c2nc(Cc3ccc(F)cc3)sc2n(-c2ccccc2)c1=O	4
O=C(NCc1ccc(F)cc1)c1c(O)c2ncsc2n(-c2cccc([N+](=O)[O-])c2)c1=O	17
COC(=O)c1c(O)c2nc(Cc3ccc(F)cc3)sc2n(-c2ccccc2)c1=O	282
COC(=O)c1c(O)c2ncsc2n(C)c1=O	> 500
O=C(/C=C(\O)c1nc[nH]n1)c1ccc(Cc2ccc(F)cc2)o1 [S-1360]	0.16
CSc1cccc(-n2c(=O)c(C(=O)NCc3ccc(F)cc3)c(O)c3ncsc32)c1	7
CCn1c(=O)c(C(=O)NCc2ccc(F)cc2)c(O)c2ncsc21	0.03
O=C(NCc1ccc(F)cc1)c1c(O)c2ncsc2[nH]c1=O	1.5
COC(=O)c1c(O)c2nc(Cc3ccc(F)cc3)sc2n(C)c1=O	35
CC(C)n1c(=O)c(C(=O)NCc2ccc(F)cc2)c(O)c2ncsc21	0.19
COC(=O)c1c(O)c2ncsc2n(C(C)C)c1=O	11
COC(=O)c1c(O)c2ncsc2n(-c2ccccc2)c1=O	> 500
O=C(NCc1ccc(F)cc1)c1c(O)c2ncsc2n(-c2ccccc2)c1=O	0.4
COC(=O)c1c(O)c2ncsc2n(-c2cccc(SC)c2)c1=O	> 500
CCn1c(=O)c(C(=O)OC)c(O)c2ncsc21	1.23
COC(=O)c1c(O)c2ncsc2n(Cc2ccc(OC)cc2)c1=O	4.2
COc1ccc(-n2c(=O)c(C(=O)NCc3ccc(F)cc3)c(O)c3ncsc32)cc1	1
COC(=O)c1c(O)c2ncsc2n(-c2cccc(C(F)(F)F)c2)c1=O	> 500
